Data from ChEMBL document CHEMBL3124926, “Identification of highly efficacious glucocorticoid receptor agonists with a potential for reduced clinical bone side effects” (J Med Chem, 2014).

Experiments:
[1] = target: T1, Glucocorticoid receptor (Homo sapiens) (UniProt P04150); experiment: Agonist activity at glucocorticoid receptor in human HeLa cells transfected with luciferase gene linked to MMTV promoter assessed as induction of luciferase transactivation activity at 2 uM after 6 hrs by luminescence assay; type: cell-based
T1 sequence (whole entry): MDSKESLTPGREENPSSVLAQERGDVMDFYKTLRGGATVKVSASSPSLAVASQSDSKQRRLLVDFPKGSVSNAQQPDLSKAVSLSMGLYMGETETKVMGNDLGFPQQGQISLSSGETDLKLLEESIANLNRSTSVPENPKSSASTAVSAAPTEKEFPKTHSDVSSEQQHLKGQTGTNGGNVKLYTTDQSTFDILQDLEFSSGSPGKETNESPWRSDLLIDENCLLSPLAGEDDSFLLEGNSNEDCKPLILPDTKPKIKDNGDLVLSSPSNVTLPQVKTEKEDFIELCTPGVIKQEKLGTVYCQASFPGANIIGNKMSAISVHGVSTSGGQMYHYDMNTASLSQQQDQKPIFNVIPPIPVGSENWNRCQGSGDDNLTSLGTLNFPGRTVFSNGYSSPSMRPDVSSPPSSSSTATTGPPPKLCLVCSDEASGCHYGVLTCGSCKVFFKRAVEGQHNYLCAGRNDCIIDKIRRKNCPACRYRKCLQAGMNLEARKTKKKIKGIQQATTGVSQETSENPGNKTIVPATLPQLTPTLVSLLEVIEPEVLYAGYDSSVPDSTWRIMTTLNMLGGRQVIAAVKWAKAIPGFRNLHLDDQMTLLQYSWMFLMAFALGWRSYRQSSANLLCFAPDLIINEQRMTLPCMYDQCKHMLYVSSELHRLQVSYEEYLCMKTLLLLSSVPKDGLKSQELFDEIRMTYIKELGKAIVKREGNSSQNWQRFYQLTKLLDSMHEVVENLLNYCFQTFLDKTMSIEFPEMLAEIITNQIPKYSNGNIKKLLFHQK
Method in brief: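 HeLa cells stably carrying an MMTV-luciferase construct, plated the day before at 25000/well in DMEM with 3% FBS. Medium replaced, then compound added (0.2% DMSO final); 1 μM dexamethasone wells = 100% induction, vehicle = background. Incubated 6 h at 37 °C, 5% CO2. Luminescence read after lysis; activation expressed as % of positive control. Top concentration 2 μM.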

[2] = Permeability across human Caco2 cells; type: ADME, cell-based; settings: Caco-2, read-out: permeability
[3] = target: T2, Glucocorticoid receptor (Homo sapiens, UniProt P04150); experiment: Transrepression activity at glucocorticoid receptor in human fibroblasts assessed as inhibition of IL-1-induced IL-6 production after 18 to 24 hrs
T2 sequence (P04150 whole entry): T1 sequence (whole entry)
Method in brief: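 Human foreskin fibroblasts grown in Iscove's medium with 10% charcoal/dextran-treated FBS, plated at 20000/well two days before. Medium replaced, then compound (0.4% DMSO final) and recombinant human IL-1 (1 ng/mL final) added. 18–24 h at 37 °C; IL-6 in medium quantified by electrochemiluminescence, DELFIA or ELISA. IC50 by four-parameter fit of duplicate 11-point curves. Efficacy relative to dexamethasone (100%); top concentration 2 μM.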

[4] = target: T2, Glucocorticoid receptor; experiment: Competitive binding affinity to glucocorticoid receptor (unknown origin) expressed in baculovirus-infected cell system after 1 hr by fluorescence polarization assay in presence of tetramethylrhodamine-labeled dexamethasone
Method in brief: (§1)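 Lysates of baculovirus-infected insect cells co-expressing receptor with HSP-70, HSP-90 and p23 (GR diluted 300-fold, MR 17-fold). Probe 5 nM tetramethylrhodamine-dexamethasone in TES/KCl/molybdate/EDTA/CHAPS/glycerol/DTT buffer, pH 7.4, 1% DMSO. 1 h at room temperature in the dark; fluorescence polarization read (ex 550/em 580 nm). Background set with 2 μM dexamethasone. IC50 from duplicate 11-point curves, four-parameter fit, mean of at least two determinations.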

[5] = target: T1, Glucocorticoid receptor (Homo sapiens); experiment: Agonist activity at glucocorticoid receptor in human […] cells assessed as suppression of vitamin D-induced osteocalcin production at 2 uM after 48 hrs by Gla-type osteocalcin ELISA relative to dexomethasone; type: cell-based
Method in brief: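 MG-63 human osteosarcoma cells plated at 20000/well in DMEM/F-12 with 1% charcoal-filtered FBS and 10 μg/mL vitamin C. Medium refreshed next day, then vitamin D (10 nM final) added with compound (2 × 10−6 to 10−10 M), duplicates. Incubated 48 h at 37 °C; supernatant osteocalcin measured by Gla-type ELISA. Vitamin D-only wells = 100%. Max efficacy at 2 μM is relative to dexamethasone (100%).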

[6] = target: T3, Mineralocorticoid receptor (Homo sapiens, UniProt P08235); experiment: Competitive binding affinity to mineralocorticoid receptor (unknown origin) expressed in baculovirus-infected cell system after 1 hr by fluorescence polarization assay in presence of tetramethylrhodamine-labeled dexamethasone; method in brief: as §1
T3 sequence (P08235 whole entry): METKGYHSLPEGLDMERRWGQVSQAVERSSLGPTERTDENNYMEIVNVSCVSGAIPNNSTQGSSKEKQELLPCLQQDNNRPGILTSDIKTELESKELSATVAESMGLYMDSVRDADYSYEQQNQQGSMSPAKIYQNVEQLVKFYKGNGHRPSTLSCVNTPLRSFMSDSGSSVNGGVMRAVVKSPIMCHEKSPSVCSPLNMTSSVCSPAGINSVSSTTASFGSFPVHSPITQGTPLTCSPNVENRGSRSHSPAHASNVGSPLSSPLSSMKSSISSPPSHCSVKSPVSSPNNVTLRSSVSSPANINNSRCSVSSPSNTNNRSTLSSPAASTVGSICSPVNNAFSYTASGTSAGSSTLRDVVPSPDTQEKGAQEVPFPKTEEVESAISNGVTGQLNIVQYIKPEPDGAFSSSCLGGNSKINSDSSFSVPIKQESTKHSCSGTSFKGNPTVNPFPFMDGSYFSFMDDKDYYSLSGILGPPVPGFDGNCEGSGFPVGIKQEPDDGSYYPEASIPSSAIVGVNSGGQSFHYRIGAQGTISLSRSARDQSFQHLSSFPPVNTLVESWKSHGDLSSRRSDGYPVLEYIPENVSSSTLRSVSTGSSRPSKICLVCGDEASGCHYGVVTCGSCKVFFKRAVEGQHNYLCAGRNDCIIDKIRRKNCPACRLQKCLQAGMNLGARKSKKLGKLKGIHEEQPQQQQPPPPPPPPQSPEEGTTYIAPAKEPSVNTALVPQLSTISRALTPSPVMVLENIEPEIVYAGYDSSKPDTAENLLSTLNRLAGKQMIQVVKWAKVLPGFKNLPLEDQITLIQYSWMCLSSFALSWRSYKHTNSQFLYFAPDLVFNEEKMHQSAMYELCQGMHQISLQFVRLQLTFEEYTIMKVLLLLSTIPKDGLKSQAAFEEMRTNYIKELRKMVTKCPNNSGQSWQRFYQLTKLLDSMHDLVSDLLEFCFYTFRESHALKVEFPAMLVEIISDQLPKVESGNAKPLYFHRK

[7] = Cmax in B10.RIII mouse at 100 mg/kg, po; type: ADME, organism-based; design: dose 100 mg/kg, route oral; settings: in vivo
Method in brief: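 Plasma levels measured in satellite B10.RIII mice (n = 3) after a single 100 mg/kg oral dose.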

[8] = Oral bioavailability in rat at 30 mg/kg; type: ADME, organism-based; settings: in vivo

| Structure (SMILES) | Emax [1] [%] | Papp [2] [×10⁻⁶ cm/s] | IC50 [3] [nM] | IC50 [4] [nM] | Emax [5] [%] | IC50 [6] [nM] | Cmax [7] [µM] | bioavailability [8] [%] |
| --- | --- | --- | --- | --- | --- | --- | --- | --- |
| Cc1ccc(F)cc1C(C)(C)CC(O)(Cc1cc2nnccc2[nH]1)C(F)(F)F (racemic) | 7 | 13 | 16 | 7 | 45 | 615 |  |  |
| CC(C)(CC(O)(Cc1cc2ncncc2[nH]1)C(F)(F)F)c1ccc(F)cc1O (racemic) | 22 |  | 9 | 5 | 28 | 1200 |  |  |
| CC(C)(CC(O)(Cc1cc2ncncc2[nH]1)C(F)(F)F)c1cc(Cl)cc2c1OCC2 (racemic) | 12 |  | 13 | 5 | 35 | 340 |  |  |
| Cc1ccc(F)cc1C(C)(C)C[C@@](O)(Cc1cc2ncncc2[nH]1)C(F)(F)F | 0 |  | 13 | 4 | 32 | 475 | 4.32 | 13 |
| Cc1ccc(F)cc1C(C)(C)CC(O)(Cc1cc2cc(-c3ccccc3)nnc2[nH]1)C(F)(F)F (racemic) | 75 |  | 6 | 13 | 73 | > 2000 |  |  |
| Cc1ccc(F)cc1C(C)(C)C[C@@](O)(Cc1cc2nnccc2[nH]1)C(F)(F)F | 0 |  | 9 | 5 | 34 | 260 | 38.9 | 9 |
| Cc1ccc(F)cc1C(C)(C)CC(O)(Cc1cc2nc(-c3ccccc3)ncc2[nH]1)C(F)(F)F (racemic) | 36 |  | 8 | 5 | 72 | 1900 |  |  |
| Cc1ccc(F)cc1C(C)(C)CC(O)(Cc1cc2nc(N3CCS(=O)(=O)CC3)ncc2[nH]1)C(F)(F)F (racemic) | 22 |  | 19 | 8 | 80 | > 2000 |  |  |
| Cc1ccc(F)cc1C(C)(C)CC(O)(Cc1cc2nc(-c3cccnc3)ncc2[nH]1)C(F)(F)F (racemic) | 32 |  | 12 | 5 | 74 | > 2000 |  |  |
| Cc1ccc(F)cc1C(C)(C)CC(O)(Cc1cc2ncncc2[nH]1)C(F)(F)F (racemic) | 0 | 11 | 19 | 8 | 32 | 855 |  |  |
